Test results as given in the EternaBench riboswitch data.

Test system: MS2 coat protein
Assay: apparent Kd, MS2 coat protein; higher = weaker binding; RNA-MaP array; FMN 200 µM where present
Procedure, shortened: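 The apparent Kd comes from binding curves fitted cluster by cluster, filtered, and summarised as a median. Those curves followed SNAP-549-labelled MS2 coat protein from 0.7 or 1.5 nM, doubling to 3 µM, on Illumina sequencing-chip clusters where stalled E. coli RNA polymerase had transcribed the designs, without and then with constant ligand. The buffer was 100 mM Tris-HCl pH 7.5, 80 mM KCl, 4 mM MgCl2, BSA, DTT, yeast tRNA and Tween-20, and green signal was normalised to red-channel RNA signal and control-cluster median Fmax.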

[1] = designed as: ON switch for flavin mononucleotide, no ligand
[2] = ligand present: flavin mononucleotide, designed as: ON switch for flavin mononucleotide
[3] = designed as: OFF switch for flavin mononucleotide, no ligand
[4] = ligand present: flavin mononucleotide, designed as: OFF switch for flavin mononucleotide

| Sequence | apparent Kd [1] [nM] | apparent Kd [2] [nM] | apparent Kd [3] [nM] | apparent Kd [4] [nM] |
| --- | --- | --- | --- | --- |
| GUAGCUAUCGGAGGAUAUUCAUACCGGAAAAGGACAUGAGGAUCACCCAUGUGGUGAAAGCCUUGGGAGAAGGCCGAUAGCUAC | 484 | 191 | – | – |
| GUAGCUAUCGGAGGAUAUUCAUACCGGAAACGGACAUGAGGAUCACCCAUGUGGCGAAAGCCUUGGAAGAAGGCCGAUAGCUAC | 4.08 | 3.56 | – | – |
| GUAGCUAUCGGAGGAUAUUCAUACCGGAAACGGACAUGAGGAUCACCCAUGUGGCGAAAGCCUUGGGAGAAGGCCGAUAGCUAC | 601 | 20.8 | – | – |
| GUAGUUAGUAAAGGAUAUUAGUGUGUGUAAUAUUGAGAAGGUUACAUGAGGAUCACCCAUGUGAUCAAUCACUGUUAAGGUUGC | – | – | 6.6 | 6.42 |
| GUAUACGAUGAGGAUAUAUGAUAUCAAAGCAUCAUAGAAGGCAUCACAUGAGGAUCACCCAUGUGAUCUUCUUU | – | – | 18.1 | 65.2 |
| GUAUAGGACAGAGGAUAUACGUGCUAGAGAUACUAGCAAAAUUUCCUCACAUGAGGAUCACCCAUGUAGAAGGCUGUCCUAUCG | – | – | 17.1 | 498 |
| GUAUCUUAUGAGAAGGCGAUCAUGAAACAUGAUCGAGGAUAUCAUGUAAACAUGAGGAUCACCCAUGUAUGGGUAUUAUGGUAU | 95 | 80.2 | – | – |
| GUAUGAGCGAUAGGAUAUACUGAGAUUGAAUGGGUAGAAGGAUCACUUGUGUGGAAGACAUGAGGAUCACCCAUGUUACGGGCC | 20.7 | 62.6 | – | – |
| GUAUGAGCGAUAGGAUAUACUGAGAUUGAAUGGGUAGAAGGAUCUCUUGUGGGAAAGACAUGAGGAUCACCCAUGUCACGGACC | 186 | 100 | – | – |
| GUAUGCAAGUAGAAGGACGGAUAUUUUGAAAACGUAGGAUAUACAGAAUCAUAUCCACAUGGAUACAUGAGGAUCACCCAUGUA | – | – | 12 | 11.8 |
| GUAUUUAGAUAAGGAUAUAAGUCUAUGACAUGAGGAUCACCCAUGUGUGUUUUAGAAGGUAUUUGGGUAAUAUUGUUACAGUAA | 29.6 | 21.3 | – | – |
| GUAUUUUUACAGAAGGUGUAUUACAUGAGGAUCACCCAUGUAUUAUGGAAUAAAGUUGUUAUUUACAAGGAUAUGUACUAUUUU | 19.3 | 14.8 | – | – |
| GUCAGCACGUGAGGAUAUACAACACUGCUUCGGCAGUGUAUUAAGAUCACAUGAGGAUCACCCAUGUAGAAGGCACGAGCUGAU | – | – | 13.6 | 268 |
| GUCAGCUCGUCAGGAUAUACAACACUGCUUCGGCAGUGUAUUAAGAUCACAUGAGGAUCACCCAUGUAGAAGGCACGAGCUGAU | – | – | 7.39 | 7.56 |
| GUCAGCUCGUCAGGAUAUACGUCACUGCUUCGGCAGUGUGGUAAGAUCACAUGAGGAUCACCCAUGUAGAAGGGACGAGCUGAG | – | – | 13.3 | 296 |
| GUCAGCUCGUGAGGAUAUACAACAAUGCUUCGGCAGUGUAUUAAGAUCACAUGAGGAUCACCCAUGUAGAAGGCACGAGCUGAU | – | – | 7.66 | 73.7 |
| GUCAGCUCGUGAGGAUAUACAACACUGCUUCGGCAGUGUAUAAAGAUCACAUGAGGAUCACCCAUGUAGAAGGCACGAGCUGAU | – | – | 15.2 | 213 |
| GUCAGCUCGUGAGGAUAUACAACACUGCUUCGGCAGUGUAUUAAGAUCACAUGAGGAUCACCCAUGUAGAAGGCACGAGCUGAA | – | – | 13.7 | 245 |
| GUCAGCUCGUGAGGAUAUACAACACUGCUUCGGCAGUGUAUUAAGAUCACAUGAGGAUCACCCAUGUAGAAGGCAGGAGCUGAU | – | – | 15.7 | 250 |
| GUCAGCUCGUGAGGAUAUACAACACUGCUUCGGCGGUGUAUUAAGAUCACAUGAGGAUCACCCAUGUAGAAGGCACGAGCUGAU | – | – | 13.1 | 249 |
| GUCAGCUCGUGAGGAUAUACAACGCUGCUUCGGCAGUGUAUUAAGAUCACAUGAGGAUCACCCAUGUAGAAGGCACGAGCUGAU | – | – | 15.1 | 284 |

| Sequence | apparent Kd [1] [nM] | apparent Kd [2] [nM] | apparent Kd [3] [nM] | apparent Kd [4] [nM] |
| --- | --- | --- | --- | --- |
| GUCAGCUCGUGAGGAUAUACAUAAUAUCAAGAUCACAUGAGGAUCACCCAUGUAGAAGGCACGAGCUGAUAAGCACGAAAGUGC | – | – | 12.1 | 102 |
| GUCAGCUCGUGAGGAUAUACAUCACUGCUUCGGCAGUGUAUUAAGAUAACAUGAGGAUCACCCAUGUAGAAGGCACGAGCUGAU | – | – | 17 | 28.5 |
| GUCAGCUCGUGAGGAUAUACAUGUGCUGGAAACAGCACUAAAGUUUUCACAUGAGGAUCACCCAUGUAGAAGGCACGAGCUGAU | – | – | 15.8 | 35.2 |
| GUCAGCUCGUGAGGAUAUACAUGUGCUGGAAACAGCACUAUUAAAUUCACAUGAGGAUCACCCAUGUAGAAGGCACGAGCUGAU | – | – | 15.4 | 19.1 |
| GUCAGCUCGUGAGGAUAUGCAUCACUGCUUCGGCAGUGUAUUAAGAUCACAUGAGGAUCACCCAUGUAGAAGGCACGAGCUGAU | – | – | 7.3 | 41.7 |
| GUCAGUGUGGUAGGAUAUCGAAACGGUCAGUUACGAGAAGGGCUACAUGAGGAUCACCCAUGUAUCCAAGAUCGGCUUACAGCA | – | – | 5.87 | 5.92 |
| GUCAUCGUAUGAGGAUAUGGCACCGAAACGGUGCCAGAAGGCAUGUCAAUAGACAUGAGGAUCACCCAUGUGUUAUCGAUGGCA | 116 | 13.2 | – | – |
| GUCCUCAUGACAUGAGGAUCACCCAUGUAUUAUUUGUUAACUGAGGAUAUACUCUUAAUUUUUAUGUAGAAGGCAGAUUCGGUC | – | – | 35.6 | 39.9 |
| GUCCUCUUGACAUGAGGAUCACCCAUGUAUUAUUUGUUAACUGAGGAUAUACUCUUAUUUUUUAUGUAGAAGGCAGAUUUGUUC | – | – | 40.9 | 52.5 |
| GUCCUUUCUGAGGAUAUUAUCCUUUCCGAUUGAUAAGAAGGCAGUACAUGAGGAUCACCCAUGUGGGUUGUCUG | – | – | 29.8 | 38.3 |
| GUCGGAAACGACAAAAGUACCCGAGCAGAAGGCAUGUCAUAAGACAUGAGGAUCACCCAUGUGCAUGAGGAUAUGCUCGGGUAC | 5.83 | 5.28 | – | – |
| GUCGGAAACGACAAAAGUACCCGAGCAGAAGGGUGAAAACAUGAGGAUCACCCAUGUAAAUAAUCACAGGAUAUGCUCGGGUAC | 6.09 | 4.43 | – | – |
| GUCGGAAACGACAAAAGUAGCAUAGGAGAAGGCAUGUCAUAAGACAUGAGGAUCACCCAUGUUCGUGAGGAUAUCCUAUGCUAC | 37.3 | 13.2 | – | – |
| GUCGUACAUGAGGAUCACCCAUGUGAGGAUAUGAGUGACUCAGUGAAAACUGAGUCACUCAGAAGGCGCAUGAU | – | – | 84.5 | 384 |
| GUCGUUGUCUGGUCGAGGAUAGGGCAGGAUAUACAUGAGGAUCACCCAUGUGAAGCGCGAAGGAGGUAGAAGGGCCCACGUCAU | – | – | 14.7 | 14.8 |
| GUCUCGAUGUAAGGAUAUGCAGUGGAAUACACUGCAGAAGGUACAUGAGGAUCACCCAUGUAACUCUAAUAAUAAUAACGAGAC | – | – | 12 | 19.2 |
| GUCUCGUCAGGAUAUGACGCUACAUUUUGUUUUUAGAAGAGUCAGAAGGGACAUGAGGAUCACCCAUGUGAUUC | – | – | 329 | 402 |
| GUCUGGCUAGGAUAUACAGAAUCCACGAGUCGGUUGCCCUGACAUGAGGAUCACCCAUGUAGAAGGAGCGAGAA | – | – | 17.9 | 24.3 |
| GUCUGUUACGAGAAGGACAAUUGGAUGCAGGCUGUAGGAUAUCGAGGCAGACAUGAGGAUCACCCAUGUAGGCUUACGAUGGGU | – | – | 11.7 | 19.1 |
| GUGAAGAAUUAAGGAUAUUGAAUACAUAUGUUUAACAUGAGGAUCACCCAUGUGGGUUGCGGUAUCGAGAAGGUAAAUUACUGG | 111 | 126 | – | – |
